ChEMBL document CHEMBL2424616, “Synthesis and antimicrobial activity of novel 5-(1-adamantyl)-2-aminomethyl-4-substituted-1,2,4-triazoline-3-thiones” (2013)
Values after ≈ are worked out from the molar mass of the structure shown.

What was measured:
[1] = system: Candida albicans; test: Antifungal activity against Candida albicans IFO 0583 after 24 hrs by two fold dilution method; type: functional; settings: IFO 0583, 24 h
[2] = system: Candida albicans; test: Antifungal activity against Candida albicans IFO 0583 assessed as growth inhibition at 100 ug/disc after 48 hrs by agar disc-diffusion method; type: functional; settings: IFO 0583, 48 h, read-out: DIZ
[3] = system: Staphylococcus aureus; test: Antibacterial activity against Staphylococcus aureus IFO 3060 after 24 hrs by two fold dilution method; type: functional
[4] = system: Bacillus subtilis; test: Antibacterial activity against Bacillus subtilis IFO 3007 after 24 hrs by two fold dilution method; type: functional
[5] = system: Bacillus subtilis; test: Antibacterial activity against Bacillus subtilis IFO 3007 assessed as growth inhibition at 200 ug/disc after 24 hrs by agar disc-diffusion method; type: functional; settings: IFO 3007, 24 h, read-out: DIZ
[6] = system: Micrococcus luteus; test: Antibacterial activity against Micrococcus luteus IFO 3232 assessed as growth inhibition at 200 ug/disc after 24 hrs by agar disc-diffusion method; type: functional; settings: IFO 3232, 24 h, read-out: DIZ
[7] = system: Candida albicans; test: Antifungal activity against Candida albicans IFO 0583 assessed as growth inhibition at 200 ug/disc after 48 hrs by agar disc-diffusion method; type: functional; settings: IFO 0583, 48 h, read-out: DIZ
[8] = system: Escherichia coli; test: Antibacterial activity against Escherichia coli IFO 3301 assessed as growth inhibition at 200 ug/disc after 24 hrs by agar disc-diffusion method; type: functional; settings: IFO 3301, 24 h, read-out: DIZ
[9] = system: Pseudomonas aeruginosa; test: Antibacterial activity against Pseudomonas aeruginosa IFO 3448 assessed as growth inhibition at 200 ug/disc after 24 hrs by agar disc-diffusion method; type: functional; settings: IFO 3448, 24 h, read-out: DIZ
[10] = system: Micrococcus luteus; test: Antibacterial activity against Micrococcus luteus IFO 3232 after 24 hrs by two fold dilution method; type: functional
[11] = system: Escherichia coli; test: microbe, parasite or virus in culture; settings: IFO 3301, 24 h
[12] = system: Staphylococcus aureus; test: Antibacterial activity against Staphylococcus aureus IFO 3060 assessed as growth inhibition at 200 ug/disc after 24 hrs by agar disc-diffusion method; type: functional; settings: IFO 3060, 24 h, read-out: DIZ
[13] = system: Micrococcus luteus; test: Antibacterial activity against Micrococcus luteus IFO 3232 assessed as growth inhibition at 100 ug/disc after 24 hrs by agar disc-diffusion method; type: functional
In short: (§1)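 Agar disc-diffusion on Mueller-Hinton agar. Sterile 8 mm filter-paper discs carrying 100 µg of agent were laid on the seeded agar. Plates were incubated at 37 °C, and growth-inhibition zone diameters were read after 24 h for bacteria.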

[14] = system: Escherichia coli; settings: IFO 3301, 100 ug/disc
[15] = system: Pseudomonas aeruginosa; test: Antibacterial activity against Pseudomonas aeruginosa IFO 3448 assessed as growth inhibition at 100 ug/disc after 24 hrs by agar disc-diffusion method; type: functional; in short: as §1
[16] = system: Bacillus subtilis; test: Antibacterial activity against Bacillus subtilis IFO 3007 assessed as growth inhibition at 100 ug/disc after 24 hrs by agar disc-diffusion method; type: functional; in short: as §1
[17] = system: Pseudomonas aeruginosa; test: Antibacterial activity against Pseudomonas aeruginosa IFO 3448 after 24 hrs by two fold dilution method; type: functional
[18] = system: Staphylococcus aureus; test: Antibacterial activity against Staphylococcus aureus IFO 3060 assessed as growth inhibition at 100 ug/disc after 24 hrs by agar disc-diffusion method; type: functional; in short: as §1
[19] = system: Escherichia coli; test: microbe, parasite or virus in culture; settings: IFO 3301, 24 h, read-out: DIZ

Molecule | MIC ([3]; IFO 3060, 24 h) [µg/mL] | MIC ([4]; IFO 3007, 24 h) [µg/mL] | zone of inhibition at 200 µg/disc [5] [mm] | zone of inhibition at 200 µg/disc [6] [mm] | zone of inhibition at 200 µg/disc [7] [mm] | zone of inhibition at 200 µg/disc [8] [mm] | zone of inhibition at 200 µg/disc [9] [mm] | MIC ([10]; IFO 3232, 24 h) [µg/mL] | zone of inhibition at 200 µg/disc [12] [mm] | further results
Clc1ccccc1C(c1ccccc1)(c1ccccc1)n1ccnc1 [CLOTRIMAZOLE] | – | – | – | – | – | – | – | – | – | MIC [1]: 2 µg/mL (≈ 5.8 µM); zone of inhibition at 100 µg/disc [2]: 21 mm
COc1ccccc1N1CCN(Cn2nc(C34CC5CC(CC(C5)C3)C4)n(/N=C/c3ccccc3O)c2=S)CC1 | 0.5 (≈ 0.895 µM) | 0.5 (≈ 0.895 µM) | 33 | 25 | < 10 | 18 | 12 | 2 (≈ 3.58 µM) | 28 | MIC [11]: 8 µg/mL (≈ 14.3 µM)
GENTAMICIN | – | – | – | – | – | – | – | – | – | inhibition zone (IZ) [13]: 18 mm; MIC [3]: 2 µg/mL; IZ [14]: 20 mm; MIC [4]: 2 µg/mL; inhibition zone (IZ) [15]: 19 mm; inhibition zone (IZ) [16]: 25 mm; MIC [17]: 1 µg/mL; inhibition zone (IZ) [18]: 26 mm; MIC [10]: 2 µg/mL
Oc1ccc(/C=N/n2c(C34CC5CC(CC(C5)C3)C4)nn(CN3CCN(c4ccccc4)CC3)c2=S)cc1 | 4 (≈ 7.57 µM) | 4 (≈ 7.57 µM) | 22 | 19 | < 10 | 16 | < 10 | 16 (≈ 30.3 µM) | 22 | –
COc1ccccc1N1CCN(Cn2nc(C34CC5CC(CC(C5)C3)C4)n(C)c2=S)CC1 | 4 (≈ 8.82 µM) | 4 (≈ 8.82 µM) | 20 | 19 | < 10 | 11 | < 10 | 16 (≈ 35.3 µM) | 22 | –
Cn1c(C23CC4CC(CC(C4)C2)C3)nn(CN2CCN(c3cccc(C(F)(F)F)c3)CC2)c1=S | 0.5 (≈ 1.02 µM) | 0.5 (≈ 1.02 µM) | 33 | 28 | < 10 | 19 | 21 | 4 (≈ 8.14 µM) | 30 | MIC ([17]; IFO 3448, 24 h): 8 µg/mL (≈ 16.3 µM); MIC [11]: 16 µg/mL (≈ 32.5 µM)
CC1(C)S[C@@H]2[C@H](NC(=O)[C@H](N)c3ccccc3)C(=O)N2[C@H]1C(=O)O [AMPICILLIN] | 2 (≈ 5.72 µM) | 0.5 (≈ 1.43 µM) | – | – | – | – | – | 2 (≈ 5.72 µM) | – | zone of inhibition at 100 µg/disc ([13]; IFO 3232, 24 h, read-out: DIZ): 19 mm; zone of inhibition at 100 µg/disc ([15]; IFO 3448, 24 h, read-out: DIZ): 16 mm; zone of inhibition at 100 µg/disc ([16]; IFO 3007, 24 h, read-out: DIZ): 21 mm; MIC ([17]; IFO 3448, 24 h): 2 µg/mL (≈ 5.72 µM); zone of inhibition at 100 µg/disc ([18]; IFO 3060, 24 h, read-out: DIZ): 23 mm; zone of inhibition at 100 µg/disc [19]: 17 mm
